Laboratory results published in ChEMBL document CHEMBL3611971, “Multifunctional novel Diallyl disulfide (DADS) derivatives with β-amyloid-reducing, cholinergic, antioxidant and metal chelating properties for the treatment of Alzheimer's disease” (Bioorg Med Chem, 2015).

system: not listed separately; assay: Cytotoxicity against HEK293 cells assessed as cell viability at 1 uM after 48 hrs by MTT assay relative to control; assay type: cell-based; settings: human, read-out: Activity
Summary of the method: (§1)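 HEK 293 cells grown in DMEM with 10% FBS and 1% penicillin–streptomycin at 37 °C, 5% CO2. Seeded at 5000 cells/well and cultured 24 h, then exposed 48 h to compound (DMSO stock diluted in complete medium; 0.1–100 μM final), in triplicate. MTT added for 4 h, formazan dissolved in DMSO, absorbance read at 570 nm against 630 nm reference. Mean ± SEM of 3 independent experiments.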

Structure (SMILES) | viability at 48 h, 1 µM [%]
COc1cc(/C=C/C(=O)SSC(=O)/C=C/c2ccc(O)c(OC)c2)ccc1O | 96.5
COc1ccc(/C=C/C(=O)SSC(=O)/C=C/c2ccc(OC)c(OC)c2)cc1OC | 96.1

molecular target: Acetylcholinesterase (Electrophorus electricus, UniProt O42275); assay: Inhibition of electric eel AChE using DTNB as substrate incubated for 5 mins prior to substrate addition measured after 2 mins by Ellman's method; settings: not given
Sequence (O42275 whole entry): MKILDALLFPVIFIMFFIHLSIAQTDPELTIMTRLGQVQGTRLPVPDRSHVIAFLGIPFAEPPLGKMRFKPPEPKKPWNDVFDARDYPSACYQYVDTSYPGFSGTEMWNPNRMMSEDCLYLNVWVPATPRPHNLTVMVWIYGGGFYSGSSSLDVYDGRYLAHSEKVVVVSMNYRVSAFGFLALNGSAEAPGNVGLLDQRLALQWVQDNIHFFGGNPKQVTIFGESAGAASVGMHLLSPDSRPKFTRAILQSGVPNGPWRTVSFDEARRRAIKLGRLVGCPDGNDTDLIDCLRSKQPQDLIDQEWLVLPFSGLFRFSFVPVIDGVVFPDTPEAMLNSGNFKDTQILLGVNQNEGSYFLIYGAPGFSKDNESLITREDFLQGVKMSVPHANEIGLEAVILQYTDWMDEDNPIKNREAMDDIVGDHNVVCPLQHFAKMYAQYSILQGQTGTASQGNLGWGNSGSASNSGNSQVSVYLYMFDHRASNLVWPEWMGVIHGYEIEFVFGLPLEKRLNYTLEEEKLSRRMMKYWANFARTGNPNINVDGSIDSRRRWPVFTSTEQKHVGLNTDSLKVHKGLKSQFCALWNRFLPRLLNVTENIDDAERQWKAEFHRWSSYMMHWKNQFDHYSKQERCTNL

Structure (SMILES) | IC50 [µM]
COc1ccc(/C=C/CSSC/C=C/c2ccc(OC)c(OC)c2)cc1OC | 1.1
Fc1cccc(/C=C/CSSC/C=C/c2cccc(F)c2)c1 | 53.2
O=C(/C=C/c1ccc(O)cc1)SSC(=O)/C=C/c1ccc(O)cc1 | 0.21
O=C(/C=C/c1cccc(Br)c1)SSC(=O)/C=C/c1cccc(Br)c1 | 0.54
COc1cc(/C=C/C(=O)SSC(=O)/C=C/c2ccc(O)c(OC)c2)ccc1O | 0.121
Oc1ccc(/C=C/CSSC/C=C/c2ccc(O)cc2)cc1 | 12.3
COc1cc(/C=C/CSSC/C=C/c2ccc(O)c(OC)c2)ccc1O | 1.45
COc1ccc(/C=C/C(=O)SSC(=O)/C=C/c2ccc(OC)cc2)cc1 | 0.22
COc1ccc(/C=C/CSSC/C=C/c2ccc(OC)cc2)cc1 | 8.29
Clc1ccc(/C=C/CSSC/C=C/c2ccc(Cl)cc2)cc1 | 37
COc1ccc(/C=C/C(=O)SSC(=O)/C=C/c2ccc(OC)c(OC)c2)cc1OC | 0.056

system: not listed separately; assay: Metal chelating activity of the compound assessed as reduction of Cu2+-induced amyloid beta (1 to 42) (unknown origin) aggregation at 50 uM after 24 hrs by transmission electron microscopic analysis; assay type: physicochemical; settings: not given
Summary of the method: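 Aβ1–42 diluted in 20 mM phosphate buffer (pH 7.4) at 4 °C. Preincubated 2 min with Cu2+ (Aβ and Cu2+ each 25 μM final), then incubated 24 h at 37 °C with or without compound at 50 μM. Samples placed on carbon-coated grids for 2 min at room temperature, stained 2 min with 1% uranyl acetate, and imaged by TEM.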

Structure (SMILES) | inhibition (INH)
COc1cc(/C=C/C(=O)SSC(=O)/C=C/c2ccc(O)c(OC)c2)ccc1O | Active
COc1ccc(/C=C/C(=O)SSC(=O)/C=C/c2ccc(OC)c(OC)c2)cc1OC | Active

system: not listed separately; assay: Cytotoxicity against HEK293 cells assessed as cell viability at 25 uM after 48 hrs by MTT assay relative to control; assay type: cell-based; settings: human, read-out: Activity; summary of the method: as §1

Structure (SMILES) | viability at 48 h, 25 µM [%]
COc1cc(/C=C/C(=O)SSC(=O)/C=C/c2ccc(O)c(OC)c2)ccc1O | 92.3
COc1ccc(/C=C/C(=O)SSC(=O)/C=C/c2ccc(OC)c(OC)c2)cc1OC | 95.7

system: HEK293; assay: Cytotoxicity against HEK293 cells assessed as cell viability at 0.1 to 100 uM after 48 hrs by MTT assay relative to control; assay type: cell-based; settings: human, hek293, 48 h; summary of the method: as §1

Structure (SMILES) | Activity
COc1cc(/C=C/C(=O)SSC(=O)/C=C/c2ccc(O)c(OC)c2)ccc1O | Dose-dependent effect
COc1ccc(/C=C/C(=O)SSC(=O)/C=C/c2ccc(OC)c(OC)c2)cc1OC | Dose-dependent effect

molecular target: Cholinesterase (Equus caballus, UniProt P81908); assay: Inhibition of equine serum BuChE using DTNB as substrate incubated for 5 mins prior to substrate addition measured after 2 mins by Ellman's method; settings: not given
Sequence (P81908 whole entry): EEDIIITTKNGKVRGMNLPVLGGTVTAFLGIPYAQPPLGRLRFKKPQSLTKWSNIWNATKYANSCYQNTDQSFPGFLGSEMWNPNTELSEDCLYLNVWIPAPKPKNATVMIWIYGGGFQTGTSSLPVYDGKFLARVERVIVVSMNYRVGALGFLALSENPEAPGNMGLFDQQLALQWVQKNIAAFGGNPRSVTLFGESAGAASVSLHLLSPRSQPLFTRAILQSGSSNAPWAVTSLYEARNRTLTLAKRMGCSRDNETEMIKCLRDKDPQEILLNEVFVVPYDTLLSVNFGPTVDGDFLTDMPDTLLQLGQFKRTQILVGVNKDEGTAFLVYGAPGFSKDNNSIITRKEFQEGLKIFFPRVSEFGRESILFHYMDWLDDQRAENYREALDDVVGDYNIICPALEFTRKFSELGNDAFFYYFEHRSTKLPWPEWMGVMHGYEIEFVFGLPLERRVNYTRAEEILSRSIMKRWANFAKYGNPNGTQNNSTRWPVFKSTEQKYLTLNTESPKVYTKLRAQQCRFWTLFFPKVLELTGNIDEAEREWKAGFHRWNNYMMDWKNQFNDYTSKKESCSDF

Structure (SMILES) | IC50 [µM]
COc1ccc(/C=C/CSSC/C=C/c2ccc(OC)c(OC)c2)cc1OC | 55.2
Fc1cccc(/C=C/CSSC/C=C/c2cccc(F)c2)c1 | > 100
O=C(/C=C/c1ccc(O)cc1)SSC(=O)/C=C/c1ccc(O)cc1 | 24.5
O=C(/C=C/c1cccc(Br)c1)SSC(=O)/C=C/c1cccc(Br)c1 | 38.7
COc1cc(/C=C/C(=O)SSC(=O)/C=C/c2ccc(O)c(OC)c2)ccc1O | 12.9
Oc1ccc(/C=C/CSSC/C=C/c2ccc(O)cc2)cc1 | 63
COc1cc(/C=C/CSSC/C=C/c2ccc(O)c(OC)c2)ccc1O | 57.9
COc1ccc(/C=C/C(=O)SSC(=O)/C=C/c2ccc(OC)cc2)cc1 | 16
COc1ccc(/C=C/CSSC/C=C/c2ccc(OC)cc2)cc1 | 59.5
Clc1ccc(/C=C/CSSC/C=C/c2ccc(Cl)cc2)cc1 | 94.2
COc1ccc(/C=C/C(=O)SSC(=O)/C=C/c2ccc(OC)c(OC)c2)cc1OC | 13.6

system: not listed separately; assay: Metal chelating activity of the compound assessed as formation of Fe2+-compound complex at 50 uM after 30 mins by UV-vis spectrometry; assay type: physicochemical; settings: 0.5 h
Summary of the method: (§2)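 UV absorption scan from 200 to 600 nm of compound in methanol, alone or with CuCl2 or FeSO4. Read after 30 min at room temperature, with compound and metal each at 50 μM final.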

Structure (SMILES) | Activity
COc1cc(/C=C/C(=O)SSC(=O)/C=C/c2ccc(O)c(OC)c2)ccc1O | Active
COc1ccc(/C=C/C(=O)SSC(=O)/C=C/c2ccc(OC)c(OC)c2)cc1OC | Active

system: not listed separately; assay: Metal chelating activity of the compound assessed as formation of Cu2+-compound complex at 50 uM after 30 mins by UV-vis spectrometry; assay type: physicochemical; settings: 0.5 h; summary of the method: as §2

Structure (SMILES) | Activity
COc1cc(/C=C/C(=O)SSC(=O)/C=C/c2ccc(O)c(OC)c2)ccc1O | Active
COc1ccc(/C=C/C(=O)SSC(=O)/C=C/c2ccc(OC)c(OC)c2)cc1OC | Active

system: not listed separately; assay: Cytotoxicity against HEK293 cells assessed as cell viability at 50 uM after 48 hrs by MTT assay relative to control; assay type: cell-based; settings: human, read-out: Activity; summary of the method: as §1

Structure (SMILES) | viability at 48 h, 50 µM [%]
COc1cc(/C=C/C(=O)SSC(=O)/C=C/c2ccc(O)c(OC)c2)ccc1O | 90.1
COc1ccc(/C=C/C(=O)SSC(=O)/C=C/c2ccc(OC)c(OC)c2)cc1OC | 92.8

system: not listed separately; assay: Metal chelating activity of the compound assessed as reduction of Cu2+-induced amyloid beta (1 to 42) (unknown origin) aggregation at 50 uM after 24 hrs by thioflavin-T-based fluorescence assay relative to control; assay type: physicochemical; settings: not given
Summary of the method: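 Aβ1–42 was HFIP-treated, dried, and held as DMSO stock. Diluted in […] (pH 6.6) with […]; 25 μM peptide incubated with or without 25 μM Cu2+ and 50 μM compound, 37 °C, 24 h.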

Structure (SMILES) | inhibition (INH) [%]
COc1cc(/C=C/C(=O)SSC(=O)/C=C/c2ccc(O)c(OC)c2)ccc1O | 78.5
COc1ccc(/C=C/C(=O)SSC(=O)/C=C/c2ccc(OC)c(OC)c2)cc1OC | 80.9

system: not listed separately; assay: Cytotoxicity against HEK293 cells assessed as cell viability at 10 uM after 48 hrs by MTT assay relative to control; assay type: cell-based; settings: human, read-out: Activity; summary of the method: as §1

Structure (SMILES) | viability at 48 h, 10 µM [%]
COc1cc(/C=C/C(=O)SSC(=O)/C=C/c2ccc(O)c(OC)c2)ccc1O | 94.4
COc1ccc(/C=C/C(=O)SSC(=O)/C=C/c2ccc(OC)c(OC)c2)cc1OC | 95.4

system: not listed separately; assay: Cytotoxicity against HEK293 cells assessed as cell viability at 0.1 uM after 48 hrs by MTT assay relative to control; assay type: cell-based; settings: human, read-out: Activity; summary of the method: as §1

Structure (SMILES) | viability at 48 h, 0.1 µM [%]
COc1cc(/C=C/C(=O)SSC(=O)/C=C/c2ccc(O)c(OC)c2)ccc1O | 97.3
COc1ccc(/C=C/C(=O)SSC(=O)/C=C/c2ccc(OC)c(OC)c2)cc1OC | 98.9

system: not listed separately; assay: Cytotoxicity against HEK293 cells assessed as cell viability at 100 uM after 48 hrs by MTT assay relative to control; assay type: cell-based; settings: human, read-out: Activity; summary of the method: as §1

Structure (SMILES) | viability at 48 h, 100 µM [%]
COc1cc(/C=C/C(=O)SSC(=O)/C=C/c2ccc(O)c(OC)c2)ccc1O | 80.9
COc1ccc(/C=C/C(=O)SSC(=O)/C=C/c2ccc(OC)c(OC)c2)cc1OC | 88.6

system: not listed separately; assay: Metal chelating activity of the compound assessed as reduction of Cu2+-amyloid beta (1 to 42)-complex induced H2O2 production from ascorbate at 800 nM after 30 mins by HRP/Amplex Red assay relative to control; assay type: physicochemical; parameters: scale not given: the % may be the effect or the level left; settings: 0.5 h, 0.8 µM
Summary of the method: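 Per well, in phosphate buffer (100 μL): CuCl2 400 nM, Aβ 200 nM, chelator 800 nM (1% v/v DMSO) and sodium ascorbate 10 mM, held 30 min at room temperature. Working solution with Amplex Red and HRP then added for another 30 min at room temperature. Fluorescence ex/em 530/590 nm. At least three measurements.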

Structure (SMILES) | Activity [%]
COc1cc(/C=C/C(=O)SSC(=O)/C=C/c2ccc(O)c(OC)c2)ccc1O | 62
COc1ccc(/C=C/C(=O)SSC(=O)/C=C/c2ccc(OC)c(OC)c2)cc1OC | 72

molecular target: Amyloid-beta precursor protein (Homo sapiens) (UniProt P05067); settings: at 25 µM
Sequence (P05067 whole entry): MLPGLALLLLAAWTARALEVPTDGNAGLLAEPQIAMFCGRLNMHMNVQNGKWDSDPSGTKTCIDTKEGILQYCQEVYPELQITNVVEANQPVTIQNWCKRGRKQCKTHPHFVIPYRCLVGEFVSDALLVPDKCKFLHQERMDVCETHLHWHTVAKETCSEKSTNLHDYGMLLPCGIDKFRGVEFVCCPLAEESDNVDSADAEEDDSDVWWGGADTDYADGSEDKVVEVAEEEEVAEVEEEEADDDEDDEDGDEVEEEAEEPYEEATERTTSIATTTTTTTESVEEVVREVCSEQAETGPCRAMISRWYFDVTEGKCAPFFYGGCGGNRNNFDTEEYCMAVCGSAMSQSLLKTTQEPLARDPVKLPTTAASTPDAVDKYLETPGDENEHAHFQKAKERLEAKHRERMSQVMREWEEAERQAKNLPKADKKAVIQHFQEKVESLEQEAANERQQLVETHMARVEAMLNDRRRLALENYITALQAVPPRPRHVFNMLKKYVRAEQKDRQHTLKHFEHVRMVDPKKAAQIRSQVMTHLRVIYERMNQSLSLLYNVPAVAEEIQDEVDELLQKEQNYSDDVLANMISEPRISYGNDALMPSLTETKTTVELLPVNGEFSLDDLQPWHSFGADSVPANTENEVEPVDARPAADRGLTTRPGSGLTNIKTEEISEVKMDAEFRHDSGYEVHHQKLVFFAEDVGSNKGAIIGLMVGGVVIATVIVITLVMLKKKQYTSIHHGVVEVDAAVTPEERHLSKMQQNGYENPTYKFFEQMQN

Structure (SMILES) | inhibition [%]
COc1ccc(/C=C/CSSC/C=C/c2ccc(OC)c(OC)c2)cc1OC | 61.2
Fc1cccc(/C=C/CSSC/C=C/c2cccc(F)c2)c1 | 44.2
O=C(/C=C/c1ccc(O)cc1)SSC(=O)/C=C/c1ccc(O)cc1 | 66.4
O=C(/C=C/c1cccc(Br)c1)SSC(=O)/C=C/c1cccc(Br)c1 | 68.7
COc1cc(/C=C/C(=O)SSC(=O)/C=C/c2ccc(O)c(OC)c2)ccc1O | 71.4
Oc1ccc(/C=C/CSSC/C=C/c2ccc(O)cc2)cc1 | 53
COc1cc(/C=C/CSSC/C=C/c2ccc(O)c(OC)c2)ccc1O | 66.9
COc1ccc(/C=C/C(=O)SSC(=O)/C=C/c2ccc(OC)cc2)cc1 | 63.5
COc1ccc(/C=C/CSSC/C=C/c2ccc(OC)cc2)cc1 | 58.5
Clc1ccc(/C=C/CSSC/C=C/c2ccc(Cl)cc2)cc1 | 48.2
COc1ccc(/C=C/C(=O)SSC(=O)/C=C/c2ccc(OC)c(OC)c2)cc1OC | 74.2
